PglD inh – C. jejuni PglD acetyltransferase inhibitors, primary screen, biochemical, DTNB colorimetric, single point; UDP-N-acetylbacillosamine N-acetyltransferase PglD (Campylobacter jejuni); purified PglD enzyme, DTNB colorimetric CoA detection; inhibition, % at 12.5 µM; 0.098% of 360,000 active; in the data active means inhibition above about 16%, passing the limit was not always enough
FGF22 binding – binders of human FGF22 protein, primary screen, FGF22 synaptogenesis inhibitor project, biophysical, thermal shift, single point. Fibroblast growth factor 22 (Homo sapiens), Q9HCT0. recombinant FGF22 thermal shift, SYPRO orange fluorescence; percent of sucrose octasulfate shift, DMSO zero. activity (Tm shift, normalised), % at 9.99 µM. 1.5% of 340,000 active. AID 651658, 2012;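 active means mean Tm shift, scaled 0 neutral to 100 positive control, at about 1.3% or above, every replicate too, limit read from the data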
Target sequence (Q9HCT0 whole entry, looked up): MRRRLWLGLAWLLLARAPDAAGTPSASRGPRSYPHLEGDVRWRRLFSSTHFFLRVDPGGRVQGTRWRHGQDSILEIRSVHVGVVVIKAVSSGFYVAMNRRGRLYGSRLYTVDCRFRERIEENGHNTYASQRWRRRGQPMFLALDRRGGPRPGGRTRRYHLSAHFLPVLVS
Vif inh – HIV Vif self-association inhibitors, primary screen, imaging, HEK293T, single point | HEK293T cells, Vif self-association by quenched fluorescence, 24 h | inhibition, % at 7.49 µM | 0.35% of 340,000 active | AID 602346, 2012; in the data active means inhibition above about 50%, passing the limit was not always enough
Cneo AK release – Cryptococcus neoformans cell lysis inducers, primary screen, AK release luminescence, single concentration | C. neoformans lysis, adenylate kinase release luminescence, 4 h; normalised: neutral wells 0, clomiphene wells 100 | lysis activity, % at 15 µM | 0.2% of 360,000 active | AID 651654, 2012;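 active means mean lysis activity across replicates of at least 80%, whatever share of replicates individually reach that level; inactive means mean lysis activity below 80%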
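Assay system: C. neoformans cells. Amount: yeast cell density of 5 × 10^6 cells/mL. Technique: AK luminescence. Buffer or medium: YPD. Times: static 4 h at 37 °C with compound, 1 h detection. Dosing: single-point compound dose. Read-out: lysis from increased AK signal.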
rRNA inh HTS – reduced GFP signal of wild-type E. coli, primary screen, bacterial rRNA inhibitor project, GFP/RFP fluorescence, OD600, single point | E. coli WT GFP vs humanized-ribosome RFP mutants, 24 h; stronger effect = lower value; DMSO median 0, no signal -100 | GFP signal change (wild-type ribosome), % (concentration not given with the values) | 1.6% of 350,000 active;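 active means significant combined selectivity score with lowered wild-type GFP, culture density cut under 30%, mutant RFP and density less affected; inactive means any of these conditions unmet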
PGC1a acetyl inh – inhibitors of PGC1a acetylation signal, primary screen, cell-based, U2OS, AlphaScreen, inhibitor mode; AlphaScreen anti-acetyl-lysine; with virally co-expressed GCN5 acetyltransferase; inhibition, % at 15.6 µM; 0.17% of 350,000 active; AID 651687, 2012;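 active means every replicate shows inhibition of at least 40%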
Large screens that a line does not name were inactive; ! = not active in a repeat. Only some compounds are listed: those with a hit (about 2.9% of all), similar ones and a draw of the others.

O=C(CC1C(=O)NCCN1C(=O)Nc1ccc(Cl)cc1)Nc1ccc(F)cc1 (configuration not stated)	none
Cc1ccc(S(=O)(=O)N[C@@H]2CC[C@@H](CCNS(=O)(=O)Cc3ccccc3)O[C@@H]2CO)cc1	none (no result: Vif inh)
O=C(CSc1ncn[nH]1)NC1CCCc2ccccc21 (configuration not stated)	FGF22 binding 43 (no result: PglD inh, Cneo AK release)
O=C(C1CCC1)N1C[C@@H]2[C@H](c3ccccc31)[C@@H](CO)N2C(=O)Cc1ccccn1	none (no result: FGF22 binding, Vif inh)
C[C@@H]1CCCCO[C@@H](CN(C)S(=O)(=O)c2ccc(F)cc2)[C@H](C)CN([C@@H](C)CO)C(=O)c2cc(NC(=O)CCCN(C)C)ccc2O1	none (no result: Vif inh)
COc1ccc(/C=N/NC(=O)c2cc(C(C)(C)C)[nH]n2)cc1COc1ccc(F)cc1F	rRNA inh HTS -24
C/C(=N\NC(N)=O)c1ccc(-n2ccnc2)cc1	rRNA inh HTS -16
COc1cccc(C2=NN(C(=O)c3ccc(C)o3)C(O)(C(F)(F)F)C2)c1 (configuration not stated)	FGF22 binding 43 (no result: PglD inh, Cneo AK release, rRNA inh HTS, PGC1a acetyl inh)
CCCC(=O)Nc1ccc2c(c1)C(=O)N(C)C[C@@H](OC)[C@H](C)CN(CCc1ccccc1)[C@@H](C)CO2	none (no result: Vif inh, PGC1a acetyl inh)
COc1ccc(NC(=O)/C=C/c2ccccc2[N+](=O)[O-])c(OC)c1	rRNA inh HTS -23 (no result: PglD inh, Cneo AK release, PGC1a acetyl inh)
CCCC(=O)Nc1ccc2c(c1)OC[C@@H](C)N(Cc1cccc(F)c1)C[C@H](C)[C@@H](OC)CN(C)C2=O	none (no result: Vif inh)
CC(C)NC(=O)N[C@H]1CC[C@@H](CCNC(=O)C2CC2)O[C@H]1CO	Cneo AK release 92 (no result: Vif inh)
CCN(CC)C(=O)COC(=O)c1ccc(C)c(NC(=O)c2ccco2)c1	none (no result: PglD inh, Cneo AK release)
COc1nc(Nc2cccc([N+](=O)[O-])c2)nc(OC)n1	none (no result: PglD inh, Cneo AK release)
CCN(c1ccccc1)S(=O)(=O)c1cc2c(cc1C)N(C)CCO2	FGF22 binding 43.1
COc1cc(CN2CC(=O)N(c3ccccc3Cl)C2=S)cc(OC)c1OC	rRNA inh HTS -18
CN1C(=O)c2cc(NC(=O)c3ccc(F)cc3)ccc2OC[C@@H]2O[C@H](CC(=O)NC3CCC3)CC[C@@H]21	none (no result: Vif inh)
C=CCCN(CC#C[C@H]1Oc2ccccc2S(=O)(=O)N2CCC[C@@H]12)S(=O)(=O)c1ccc(C)cc1	none (no result: Vif inh, rRNA inh HTS)
O=C(O)CSc1nnc(Nc2ccccc2)n1-c1ccccc1	FGF22 binding 44 (no result: PglD inh, Cneo AK release, PGC1a acetyl inh)
Cc1cccc(N2C(=O)CN(Cc3ccccc3)C2=S)c1	rRNA inh HTS -14
CC1CCCN(S(=O)(=O)c2ccc(Br)s2)C1 (configuration not stated)	none
C[C@@H]1CN([C@H](C)CO)C(=O)c2cc(NC(=O)Nc3ccccc3)ccc2O[C@@H](C)CCCCO[C@H]1CN(C)Cc1ccccc1	none (no result: Vif inh)
Cc1c(CCC(=O)NCC(=O)O)c(=O)oc2cc3occ(-c4ccccc4)c3cc12	rRNA inh HTS -20 (no result: PglD inh)
CCCCN(C)CCNC(=O)c1ccc(Cn2c(=S)[nH]c3ccc(Br)cc3c2=O)cc1	rRNA inh HTS -53 (no result: PglD inh, Cneo AK release, PGC1a acetyl inh)
C[C@@H]1CN([C@@H](C)CO)C(=O)c2cccc(NC(=O)c3ccncc3)c2O[C@@H]1CN(C)Cc1ccc(-c2ccccc2)cc1	rRNA inh HTS -19!
C(CCN1CCOCC1)CN1CCOCC1	none (no result: Vif inh)
CN(C)c1ccc(C(=O)c2ccc(N(C)C)c3ccccc23)cc1	Vif inh 78 (no result: FGF22 binding, rRNA inh HTS)
COc1ccc(NC(=O)N(C)C[C@@H]2Oc3ncc(C#CCN(C)C)cc3C(=O)N([C@H](C)CO)C[C@H]2C)cc1	none (no result: Vif inh)
Cc1nnsc1Sc1ccccc1	FGF22 binding 43
Cc1ccnc(Nc2nc(-c3sc(C)nc3C)cs2)c1	rRNA inh HTS -34
COc1ccc2c3c(n(C)c2c1)[C@@H](CO)N(C(=O)CN(C)C)CC31CN(Cc2cccnc2)C1	none (no result: PglD inh, FGF22 binding, Vif inh, Cneo AK release, PGC1a acetyl inh)
COc1ccccc1-c1ccc2c(c1)O[C@@H](CN(C)S(=O)(=O)c1ccc(F)cc1)[C@@H](C)CN([C@H](C)CO)S2(=O)=O	none (no result: Vif inh)
COc1ccc(/C=C/CN2CCN(CC(C)C)C(CCO)C2)cc1 (configuration not stated)	FGF22 binding 44.0 (no result: PglD inh, Cneo AK release, PGC1a acetyl inh)
CCOc1ccc(Cl)cc1CSc1ncn[nH]1	rRNA inh HTS -22 (no result: PglD inh)
CN(C)CC(=O)N[C@@H]1CC[C@@H](CCn2cc(C3CC3)nn2)O[C@@H]1CO	none (no result: Vif inh)
CC(C)NC(=O)N(C)C[C@H]1Oc2ccc(NS(=O)(=O)c3ccc(F)cc3)cc2C(=O)N([C@H](C)CO)C[C@H]1C	none (no result: Vif inh)
O=C(CCCCCn1c(=S)[nH]c2ccc(N3CCOCC3)cc2c1=O)NCc1ccc(Cl)cc1	rRNA inh HTS -24
CCCC#Cc1cnc2c(c1)C(=O)N([C@@H](C)CO)C[C@H](C)[C@H](CN(C)C(=O)Nc1cccc(F)c1)O2	Cneo AK release 88.4 (no result: Vif inh)
Cc1ccc(N(CC(=O)Nc2cc(C)cc(C)c2)S(=O)(=O)c2c(C)noc2C)cc1	none
O=C1C=CC(=O)N1c1ccccc1N1C(=O)C=CC1=O	Vif inh 157.1
CCN(c1ccc(OCC(=O)OCC(=O)c2c(N)n(C)c(=O)n(C)c2=O)cc1)S(=O)(=O)c1ccccc1	rRNA inh HTS -15
CC(=O)Nc1cc(-c2ccccc2F)cn2c(-c3ccccc3)cnc12	none
COC(=O)C(CCSC)NC(=O)/C=C/c1ccc(OC)cc1 (configuration not stated)	FGF22 binding 43.5 (no result: PglD inh, Cneo AK release)
CCCNC(=O)C[C@@H]1CC[C@H]2[C@H](COc3ccc(NC(=O)C4CCOCC4)cc3C(=O)N2C)O1	none (no result: Vif inh)
CCCSc1nc2ccccc2n1CC(=O)O	none (no result: PglD inh, Cneo AK release)
CCCNC(=O)N(C)C[C@@H]1Oc2ncc(C#CCc3ccccc3)cc2C(=O)N([C@@H](C)CO)C[C@@H]1C	Cneo AK release 96.8 (no result: Vif inh)
O=C(C[C@H]1C=C[C@@H](NC(=O)C2CC2)[C@@H](CO)O1)Nc1ccccc1	none (no result: Vif inh)
Cc1ccc(S(=O)(=O)N2[C@@H](c3ccc(F)cc3)C(C(=O)O)=CC[C@H]2c2ccc(Cl)cc2)cc1	FGF22 binding 1.6 (no result: Vif inh, PGC1a acetyl inh)
CC(=O)N(C)C[C@H]1Oc2cc(C#CC(C)(C)O)ccc2S(=O)(=O)N([C@H](C)CO)C[C@@H]1C	none (no result: Vif inh)

Source: PubChem BioAssay (Broad Institute)
